Screens as filed in PubChem BioAssay.
Compounds with a hit are over-represented: about 0.72% of the library has one in this group of screens.
bIAP activator – bovine intestinal alkaline phosphatase activators, primary screen, biochemical, bovine IAP, CDP-star luminescence; alkaline phosphatase, intestinal [Bos taurus]; purified bovine IAP, 30 min; active compounds read high; fold of DMSO-control signal, blank-subtracted; activation factor at 20 µM; hit rate 0.17% among 200,000;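 active = activation factor of 2 or more at 20 µM, a signal rise over negative controls twice the positive control's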
hIAP act – human IAP activators, primary screen, biochemical, luminescence, uHTS; AID 2524, 2010; activation factor at 10 µM; hit rate 0.16% among 330,000; purified human IAP, CDP-Star luminescence, 30 min; active compounds read high; 1 = vehicle-only enzyme, 0 = enzyme-free background; Intestinal-type alkaline phosphatase (Homo sapiens), P09923;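 active = activation factor of the enzyme at least 2-fold when tested at 20 µM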
Target sequence (P09923 whole entry, looked up): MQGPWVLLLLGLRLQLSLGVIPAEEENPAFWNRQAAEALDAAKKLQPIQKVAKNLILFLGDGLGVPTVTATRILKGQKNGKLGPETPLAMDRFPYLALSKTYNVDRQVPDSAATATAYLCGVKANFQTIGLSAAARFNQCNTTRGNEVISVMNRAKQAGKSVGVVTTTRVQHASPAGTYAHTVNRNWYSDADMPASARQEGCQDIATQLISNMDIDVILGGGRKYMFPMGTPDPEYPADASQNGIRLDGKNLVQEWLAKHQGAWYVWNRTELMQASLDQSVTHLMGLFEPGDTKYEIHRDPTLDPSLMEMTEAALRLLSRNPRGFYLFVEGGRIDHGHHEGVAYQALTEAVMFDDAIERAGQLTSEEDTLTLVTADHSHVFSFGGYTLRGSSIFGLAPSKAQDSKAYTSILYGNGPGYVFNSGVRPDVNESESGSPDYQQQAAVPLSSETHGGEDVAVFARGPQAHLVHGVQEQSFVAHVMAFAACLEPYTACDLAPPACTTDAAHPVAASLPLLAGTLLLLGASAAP
mIAP act – activators of mouse IAP, primary screen, biochemical, luminescence, uHTS; activation factor at 10 µM; hit rate 0.24% among 330,000; AID 2805, 2010; muIAP, CDP-Star luminescence, 30 min; active compounds read high; 1 = vehicle-only enzyme signal, 0 = enzyme-free wells; intestinal alkaline phosphatase [Mus musculus];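 active = activation factor of at least 2 at 20 µM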
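Assay system: mouse IAP enzyme; reagent: chemiluminescent substrate CDP-Star; dosing: test compounds delivered from DMSO solution; schedule: 30 min at room temperature; measured by: luminescence from enzymatic CDP-Star hydrolysis; controls: DMSO-only wells and no-enzyme negative control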
mIAP block – inhibitors of mouse IAP, primary screen, biochemical, luminescence, uHTS; purified mouse IAP, CDP-Star luminescence, 30 min; inhibition, % at 10 µM; hit rate 0.2% among 330,000; AID 2806, 2010;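 active = inhibition of at least 40% at 10 µM in the primary screen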;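 note: plate controls were DMSO with enzyme for no effect and no enzyme wells for full effect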
bIAP inhibitor – bovine intestinal alkaline phosphatase inhibitors, primary screen, selectivity assay for TNAP inhibitor project, biochemical, bovine IAP, CDP-star luminescence; purified bovine IAP, 30 min; inhibition, % at 20 µM; 190,000 tested, under 10 active; AID 1019, 2008;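 active = over 50% inhibition of intestinal alkaline phosphatase at 20 µM in the single-dose screen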
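Incubation: 30 min reaction at room temperature / Material: purified bovine intestinal alkaline phosphatase (IAP) enzyme / Input: enzyme at 1/65,000,000 dilution / Dosing: 20 µM single dose / Signal: CDP-star luminescence signal / Reagent: CDP-star chemiluminescent phosphatase substrate, 30 µM final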
hIAP block – human IAP inhibitors, primary screen, biochemical, luminescence, uHTS. Intestinal-type alkaline phosphatase (Homo sapiens), P09923. purified IAP, CDP-Star luminescence, 30 min. inhibition, % at 10 µM. hit rate 0.12% among 330,000. AID 2544, 2010;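 active = inhibition reaching a set limit with compound at 10 µM in the primary screen, cut at about 35% in these data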;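 note: plate controls were DMSO wells with enzyme for no effect and no-enzyme buffer wells for full effect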
mIAP inh conf – inhibitors of mouse IAP, confirmation, biochemical, luminescence, single concentration. AID 434971, 2010. inhibition, % at 10 µM. hit rate 4.7% among 11,000. shares compounds with mIAP block. purified mouse IAP, CDP-Star luminescence, 30 min;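 active = inhibition of at least 40% at 10 µM in either of the two replicates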;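 note: plate controls were DMSO wells with enzyme for no effect and buffer wells lacking enzyme for full effect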
Numbers without * were called inactive; i = inactive; / = no result given.

SMILES	bIAP activator	hIAP act	mIAP act	mIAP block	bIAP inhibitor	hIAP block	mIAP inh conf
Cc1cc(C(=O)N2CCCC(N3CCN(c4cccc(Cl)c4)CC3)C2)nn1C (stereo unspecified)	/	1.2	1	0	/	-17	/
Nc1ncnc2c1ncn2[C@@H]1O[C@H](CNC(=O)[C@H](N)Cc2cscn2)[C@@H](O)[C@H]1O	/	/	1.1	-11	/	/	/
O=C1OC2(c3ccccc31)c1cc(I)c(O)c(I)c1Oc1c2cc(I)c(O)c1I	/	0.74	0.56	44*	/	26	64*
COc1ccc(C2CC(=O)c3ccccc3O2)cc1 (stereo unspecified)	0.9	0.97	0.98	2	12	3	/
Cc1cc(C(C)(C)C)cc(C)c1COC(=O)CN1C(=O)NC2(CCCC2)C1=O	/	0.88	1	-3	/	12	/
Cc1nn(Cc2c(Cl)cccc2Cl)c(C)c1NC(=O)c1cn(-c2ccccc2)nc1-c1ccccc1	1.3	1.1	2.5*	-146	-27	-11	-74
CCOc1ccc(NC(=O)CC(Cc2cc(C)cc(C)c2)C(=O)O)cc1 (stereo unspecified)	/	1.1	1	-2	/	-8	/
CC(=O)Nc1cccc(N(C)S(C)(=O)=O)c1	0.9	1.2	1.1	-6	8	-16	/
COc1ccc(CC(=O)OCC(=O)Nc2ncc(Cl)c(C)c2Cl)cc1	/	0.91	1	-4	/	9	/
Cc1ccc(/C=C/C2=Cc3c(sc(NC(=O)CSc4n[nH]c(N)n4)c3C#N)C(C)(C)C2)o1	0.9	1.2	0.53	47*	12	-16	51*
COC(=O)c1ccc(NC(=O)Nc2cccc(F)c2)cc1	0.9	1	2.6*	-160	11	-1	-97
NS(=O)(=O)c1ccc(N=Nc2c[nH]c(=O)c(O)c2)cc1	/	1.1	0.32	68*	/	-12	81*
O=C(Nc1ccccc1)Nc1csc2ccccc12	/	1	3.2*	-223	/	-4	-108
CCC1Nc2ncnc(N3CCCCC3)c2N(Cc2ccc(OC)cc2)C1=O (stereo unspecified)	/	0.92	0.97	3	/	8	/
COc1ccccc1NS(=O)(=O)c1cc(NC(=O)Nc2cccc(C)c2)ccc1N1CCCCC1	0.9	1.2	5.6*	-457	8	-24	-278
COc1cccc(/C=N/NC(=O)CNC(=O)COc2ccccc2)c1O	/	1.5	1	-2	/	-52	/
C#CCOCCOCCOCCNc1nc(N2CCN(C(=O)CCCCCCCCCCNC(=O)Cn3cc(CCCCCN)nn3)CC2)nc(N2CCN(C(=O)CCCCCCCCCCNC(=O)[C@H]([C@@H](C)CC)n3cc(CCCCN=C(N)N)nn3)CC2)n1	/	1.2	9.7*	i	/	-19	i
S=C(NCCCc1ccccc1)Nc1ccccc1	/	1.1	1.2	-18	/	-13	/
C[C@H](CO)N1C[C@H](C)[C@@H](CN(C)C(=O)Nc2ccccc2)Oc2ccc(NC(=O)Nc3ccccc3)cc2C1=O	/	1.1	3.1*	-207	/	-13	-123
N=C1/C(=C\c2coc3ccc(O)cc3c2=O)C(=O)N=C2SC=CN12	/	1.1	0.41	59*	/	-7	64*
NS(=O)(=O)c1ccc(-c2ccc(/C=N/NC(=O)c3ccc([N+](=O)[O-])cc3)o2)cc1	/	1.4	0.58	42*	/	-38	45*
COc1ccccc1C(CC(=O)Nc1ccc(C)c(C)c1)c1ccc(OC(C)C)cc1 (stereo unspecified)	0.8	1	2.1*	-114	15	0	-106
Oc1ccc(Br)cc1-c1cc(-c2ccco2)[nH]n1	1	1.1	0.76	24	0	-14	/
Cn1c(CN2CCCCC2)nc2cc(NC(=O)c3ccccc3)ccc21	1	0.89	1	-1	-4	11	/
Cc1ccc(Nc2nnc(C)c3ccccc23)c(C)c1	/	0.89	0.93	7	/	11	/
SMILES	bIAP activator	hIAP act	mIAP act	mIAP block	bIAP inhibitor	hIAP block	mIAP inh conf
COCCOCCn1c(/C=C/c2ccccc2)nc2ccccc21	0.9	0.91	1	0	6	9	/
COc1ccc(O)c(/C=N/n2c(-c3ccco3)csc2=Nc2cccnc2)c1	0.9	0.93	0.87	13	10	7	/
O=C(Nc1cc(Cl)cc(Cl)c1)Nc1cnccn1	/	1.3	2.5*	-147	/	-26	-96
COc1cc(OC)c2c(c1O)OC(c1ccccc1)CC2=O (stereo unspecified)	0.9	0.97	0.46	54*	8	3	62*
CCCC1=NN2C(=N)/C(=C\c3ccc(SCc4ccco4)o3)C(=O)N=C2S1	0.8	0.89	0.43	57*	17	11	70*
COC(=O)Nc1ccc(S(=O)(=O)Nc2ccc(C)cc2)cc1	0.9	/	/	/	6	/	/
O=C(Nc1cccc(C(F)(F)F)c1)NC1CCCCC1	0.9	1.4	2.5*	-150	12	-36	-110
Oc1ccc(-c2csc(Nc3ccccn3)n2)cc1O	/	1	0.38	62*	/	-1	77*
Cc1ccc(C)c(N2CCN(C(=O)CCC(=O)Nc3nnc(C(F)(F)F)s3)CC2)c1	/	1.1	0.96	4	/	-9	/
O=c1cc(-c2ccccc2)oc2cc(O)c(O)c(O)c12	/	1.2	0.95	5	/	-22	/
C[C@H](CO)N1C[C@H](C)[C@@H](CN(C)S(=O)(=O)c2cccs2)Oc2ccc(NC(=O)Nc3ccccc3)cc2C1=O	/	1	3.2*	-221	/	-1	-152
O=C(CSc1nc(=O)n2ccccc2n1)OCc1ccccc1	/	1	0.93	7	/	-2	/
OC[C@@H]1[C@@H](c2ccccc2)C(c2cccc(Cl)c2)=NN1c1ccccc1	/	/	2.5*	-151	/	/	-128
O=C(Nc1ccc(F)cc1)Nc1cnccn1	/	0.84	0.99	1	/	16	/
COc1cccc(OCc2cc(C(=O)NCc3cnc4ccccn34)no2)c1	/	1.3	1	0	/	-27	/
